Measured values as given in ChEMBL document CHEMBL3244308, “Potential antitumor agents. 22. Latentiated congeners of the 4'-(9-acridinylamino)methanesulfonanilides” (J Med Chem, 1977).

Key:
Mus musculus = test: Toxicity in ip dosed mouse assessed as optimum dose that providing maximum increase in life span administered qd for 1 to 5 days; type: organism-based; details: in vivo
Method in brief: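 Mice were C3H/DBA2 F1 hybrids weighing 18.5-22.5 g. L1210 cells (10^5) were implanted ip or sc above the right axilla. Daily ip treatment began 24 h later and continued for 5 days (dq 1-5), given in water or as a homogenized suspension in aqueous methylcellulose. The optimum dose (mg/kg/day) is the one giving maximum life-span increase (T/C% - 100). Groups were six mice; 50-day survivors were counted.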

[1] = Lipophilic-hydrophilic balance, Rm of the compound by reversed-phase partition chromatography; type: physicochemical
L1210 [2] = test: Antitumor activity against mouse L1210 cells subcutaneously xenografted in ip dosed C3H/DBA2 F1 hybrid mouse assessed as increase in host lifespan administered daily for 5 days starting 24 hrs post-tumor implantation; type: functional
Method in brief: (§1)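 10⁵ L1210 cells implanted sc above the right axilla into 18.5-22.5-g C3H/DBA2 F1 mice. Daily ip dosing for 5 days from 24 h after implant, as water-soluble salts or as homogenized suspensions in aqueous methylcellulose. Groups of six mice. Increase in life span (T/C% − 100) at the optimum dose (maximal life-span increase, mg/kg/day); 50-day survivors counted.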

L1210 [3] = test: Antitumor activity against mouse L1210 cells intraperitoneally xenografted in ip dosed C3H/DBA2 F1 hybrid mouse assessed as increase in host lifespan administered daily for 5 days starting 24 hrs post-tumor implantation; type: functional
Method in brief: as §1, with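 “ip” for “sc above the right axilla”, “treatment” for “dosing”, “salts (methanesulfonate or hydrochloride)” for “salts”, “Read-out is increase” for “Increase”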

[4] = Half life of the compound in 0.1 M mercaptoethanol buffer at pH 7.4 at 37 degC by thiolytic assay; type: physicochemical
Blood = test: Stability in mouse blood assessed as 4'-(9-acridinylamino)methanesulfonanilide release at 37 degC; type: ADME, tissue-based

Q: Which results are given for `CCCC(=O)N(c1ccc(Nc2c3ccc([N+](=O)[O-])cc3nc3c(C)cccc23)cc1)S(C)(=O)=O`?
A: Activity (Mus musculus): 50 mg/kg; Rm [1]: 0.31; ILS (L1210 [2]): 31%; ILS (L1210 [3]): 71%

Q: What does the source list for `CC(=O)N(c1ccc(Nc2c3ccc([N+](=O)[O-])cc3nc3c(C)cccc23)cc1)S(C)(=O)=O`?
A: Activity (Mus musculus): 200 mg/kg; Rm [1]: -0.03; ILS (L1210 [2]): 188%; ILS (L1210 [3]): 217%

Q: With `CCCCC(=O)N(c1ccc(Nc2c3ccccc3nc3cc([N+](=O)[O-])ccc23)cc1)S(C)(=O)=O` as the compound, how does the Activity (Mus musculus) read?
A: Its Activity is 26 mg/kg.

Q: And the Rm [1]?
A: The Rm was 0.32.

Q: And the ILS (L1210 [2])?
A: Its ILS is 57%.

Q: And the ILS (L1210 [3])?
A: Its ILS is 91%.

Q: What does the source list for `CC(=O)N(c1ccc(Nc2c3ccccc3nc3cc([N+](=O)[O-])ccc23)cc1)S(C)(=O)=O`?
A: Activity (Mus musculus): 50 mg/kg; Rm [1]: -0.08; ILS (L1210 [2]): 61%; ILS (L1210 [3]): 138%

Q: With `CCC(=O)N(c1ccc(Nc2c3ccccc3nc3cc([N+](=O)[O-])ccc23)cc1)S(C)(=O)=O` as the compound, how does the Activity (Mus musculus) read?
A: The Activity was 50 mg/kg.

Q: And the Rm [1]?
A: Its Rm is 0.13.

Q: And the ILS (L1210 [2])?
A: The ILS was 57%.

Q: And the ILS (L1210 [3])?
A: Its ILS is 162%.

Q: What does the source list for `CCCCCC(=O)N(c1ccc(Nc2c3ccccc3nc3cc([N+](=O)[O-])ccc23)cc1)S(C)(=O)=O`?
A: Activity (Mus musculus): 5 mg/kg; Rm [1]: 0.41; ILS (L1210 [2]): 39%; ILS (L1210 [3]): 57%

Q: For `CCC(=O)N(c1ccc(Nc2c3ccc([N+](=O)[O-])cc3nc3c(C)cccc23)cc1)S(C)(=O)=O`, which Activity (Mus musculus) is on record?
A: Its Activity is 50 mg/kg.

Q: And the Rm [1]?
A: The Rm was 0.2.

Q: What about the ILS (L1210 [2]) of the same compound?
A: Its ILS is 27%.

Q: What about the ILS (L1210 [3]) of the same compound?
A: Its ILS is 81%.

Q: Which Activity (Mus musculus) does the source give for `CCCCCCC(=O)N(c1ccc(Nc2c3ccccc3nc3cc([N+](=O)[O-])ccc23)cc1)S(C)(=O)=O` here?
A: The Activity was 9 mg/kg.

Q: What about the Rm [1] of the same compound?
A: The Rm was 0.5.

Q: What about the ILS (L1210 [2]) of the same compound?
A: Its ILS is 41%.

Q: What about the ILS (L1210 [3]) of the same compound?
A: The ILS was 48%.

Q: What does the source list for `Cc1cccc2c(Nc3ccc(NS(C)(=O)=O)cc3)c3ccc([N+](=O)[O-])cc3nc12`?
A: Activity (Mus musculus): 100 mg/kg; Rm [1]: -0.01; ILS (L1210 [2]): 98%; ILS (L1210 [3]): 113%

Q: For `CCCCCCCC(=O)N(c1ccc(Nc2c3ccccc3nc3cc([N+](=O)[O-])ccc23)cc1)S(C)(=O)=O`, which Activity (Mus musculus) is on record?
A: Its Activity is 10 mg/kg.

Q: What about the Rm [1] of the same compound?
A: The Rm was 0.61.

Q: And the ILS (L1210 [2])?
A: Its ILS is 47%.

Q: What about the ILS (L1210 [3]) of the same compound?
A: Its ILS is 62%.

Q: Which Activity (Mus musculus) does the source give for `CCCCCCCCC(=O)N(c1ccc(Nc2c3ccccc3nc3cc([N+](=O)[O-])ccc23)cc1)S(C)(=O)=O` here?
A: Its Activity is 75 mg/kg.

Q: What about the Rm [1] of the same compound?
A: The Rm was 0.71.

Q: What about the ILS (L1210 [2]) of the same compound?
A: The ILS was 61%.

Q: And the ILS (L1210 [3])?
A: Its ILS is 144%.

Q: Which results are given for `CC(=O)N(c1ccc(Nc2c3ccccc3nc3ccccc23)cc1)S(C)(=O)=O.Cl`?
A: Activity (Mus musculus): 160 mg/kg; Rm [1]: -0.14; ILS (L1210 [2]): 68%; half-life [4]: 396 min; ILS (L1210 [3]): 109%; Stability (Blood): Unstable

Q: With `CN(C)/N=N/c1ccc2c(Nc3ccc(NS(C)(=O)=O)cc3)c3ccccc3nc2c1.Cl` as the compound, how does the Activity (Mus musculus) read?
A: The Activity was 8 mg/kg.

Q: And the Rm [1]?
A: The Rm was 0.22.

Q: And the ILS (L1210 [2])?
A: Its ILS is 38%.

Q: What about the ILS (L1210 [3]) of the same compound?
A: The ILS was 110%.

Q: What does the source list for `CCCN(C)/N=N/c1ccc2c(Nc3ccc(NS(C)(=O)=O)cc3)c3ccccc3nc2c1.CS(=O)(=O)O`?
A: Activity (Mus musculus): 15 mg/kg; Rm [1]: 0.47; ILS (L1210 [2]): 27%; ILS (L1210 [3]): 98%

Q: With `COc1cc(NS(C)(=O)=O)ccc1Nc1c2ccccc2nc2cc(/N=N/N(C)C)ccc12.Cl` as the compound, how does the Activity (Mus musculus) read?
A: Its Activity is 10 mg/kg.

Q: What about the Rm [1] of the same compound?
A: The Rm was 0.38.

Q: What about the ILS (L1210 [2]) of the same compound?
A: The ILS was 34%.

Q: What about the ILS (L1210 [3]) of the same compound?
A: The ILS was 141%.

Q: Which Activity (Mus musculus) does the source give for `CCCN(C)/N=N/c1ccc2c(Nc3ccc(NS(C)(=O)=O)cc3OC)c3ccccc3nc2c1.CS(=O)(=O)O` here?
A: The Activity was 15 mg/kg.

Q: What about the Rm [1] of the same compound?
A: Its Rm is 0.65.

Q: And the ILS (L1210 [2])?
A: Its ILS is 59%.

Q: And the ILS (L1210 [3])?
A: Its ILS is 100%.

Q: For `CS(=O)(=O)Nc1ccc(Nc2c3ccccc3nc3cc(N=[N+]=[N-])ccc23)cc1.Cl`, which Activity (Mus musculus) is on record?
A: The Activity was 16 mg/kg.

Q: And the Rm [1]?
A: Its Rm is -0.02.

Q: What about the ILS (L1210 [2]) of the same compound?
A: Its ILS is 64%.

Q: And the ILS (L1210 [3])?
A: Its ILS is 216%.

Q: For `COc1cc(NS(C)(=O)=O)ccc1Nc1c2ccccc2nc2cc(N=[N+]=[N-])ccc12.Cl`, which Activity (Mus musculus) is on record?
A: The Activity was 8 mg/kg.

Q: And the Rm [1]?
A: Its Rm is 0.14.

Q: And the ILS (L1210 [2])?
A: The ILS was 47%.

Q: And the ILS (L1210 [3])?
A: The ILS was 118%.

Q: What does the source list for `COc1cc(NS(C)(=O)=O)ccc1Nc1c2ccccc2nc2ccccc12` [AMSACRINE]?
A: Activity (Mus musculus): 6.7 mg/kg; Rm [1]: 0.18; ILS (L1210 [2]): 27%; ILS (L1210 [3]): 114%
